Source: publication PMC4085138 (Chemistry and physics of lipids, 2013)
Where a name gives a salt, the structure may show the parent alone.

T1: granuphilin C2A domain (Homo sapiens, UniProt Q96C24)
T1 sequence (Q96C24 352-488): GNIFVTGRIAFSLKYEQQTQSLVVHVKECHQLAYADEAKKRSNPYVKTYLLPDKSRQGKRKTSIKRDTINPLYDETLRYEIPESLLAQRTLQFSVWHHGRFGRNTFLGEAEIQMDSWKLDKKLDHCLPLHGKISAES


Tests used:
granuphilin C2A domain [1] = target: T1, granuphilin C2A domain; experiment: Intrinsic Trp fluorescence titration of IP6 or IP3 into free C2A domain; type: binding
granuphilin C2A domain [2] = target: T1, granuphilin C2A domain; experiment: FRET competition binding assay: IP6 titrated into vesicle-bound C2A; conditions: 125 μM accessible lipid, 1 μM C2A
granuphilin C2B domain [3] = target: T2, granuphilin C2B domain (Homo sapiens, UniProt Q96C24); experiment: Qualitative reversal of protein-to-membrane FRET by IP6; type: binding; conditions: 8 mM IP6, all lipid compositions tested
Summary of the method: (§1)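 Emission spectra recorded at 25 °C (excitation 284 nm) of vesicles bearing dansyl-PE acceptor (125 μM total accessible lipid) in KCl/NaCl/MgCl2/HEPES pH 7.4 buffer with 100 μM EDTA or 1 mM CaCl2. […] Each addition followed by 40 s stirred equilibration. Dansyl emission near 510 nm read; spectra dilution-corrected.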

granuphilin C2B domain [4] = target: T2, granuphilin C2B domain; experiment: FRET competition binding assay: IP6 titrated into vesicle-bound C2B
Summary of the method: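 Human C2B domain (Glu487–Leu671, E. coli-expressed, freed from GST by thrombin) at 1 μM, premixed with liposomes (125 μM total accessible lipid) in 140 mM KCl, […], 0.5 mM MgCl2, 25 mM HEPES pH 7.4 with 100 μM EDTA, 25 °C. IP6 titrated; acceptor emission at 520 nm (excitation 284 nm, 10-s average), dilution-corrected, lipid-only blank subtracted.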

granuphilin C2A domain [5] = target: T1, granuphilin C2A domain; experiment: Membrane dissociation kinetics on rapid addition of high IP6; type: binding; conditions: 8 mM IP6 rapidly added; biexponential
granuphilin C2A domain [6] = target: T1, granuphilin C2A domain; experiment: Qualitative reversal of protein-to-membrane FRET by IP6; type: binding; conditions: 8 mM IP6, all lipid compositions tested
Summary of the method: as §1

[7] = Qualitative protein-to-membrane FRET; type: binding; conditions: 1 μM domain, 125 μM total accessible lipid
Summary of the method: as §1

[8] = Qualitative protein-to-membrane FRET; type: binding; conditions: PS and PI replaced with PG; 1 μM domain
Summary of the method: as §1

[9] = Stopped-flow FRET association and dissociation kinetics; type: binding; conditions: 0.3 μM protein, 75 μM total accessible lipid
Summary of the method: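 Association run by stopped-flow at 25 °C in assay buffer with 100 μM EDTA: 0.3 μM domain rapidly mixed with liposomes (75 μM total accessible lipid, after mixing). Excitation 284 nm, dansyl emission through a 475-nm longpass filter, data within 1 ms dead time discarded. Single-exponential fit gives kobs; traces averaged over 9–12 mixing events, ≥3 replicates.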

[10] = Qualitative protein-to-membrane FRET; type: binding; conditions: 1 μM domain, 125 μM total accessible lipid; remark: listed apart in the source
Summary of the method: as §1

[11] = Stopped-flow FRET association and dissociation kinetics; type: binding; conditions: 0.3 μM protein, 75 μM total accessible lipid; remark: listed apart in the source
Summary of the method: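 Stopped-flow measurements at 25 °C in assay buffer with 100 μM EDTA; excitation 284 nm, dansyl emission through a 475-nm longpass filter, first 1 ms discarded. For association, 0.3 μM domain was mixed with liposomes (75 μM total accessible lipid, after mixing), and a single-exponential fit gave kobs. For dissociation, pre-bound complexes were mixed with equal volume of 4-fold excess unlabeled vesicles, and an exponential decay fit gave koff. kon was derived from kobs and koff; ≥3 replicates.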

[12] = Qualitative protein-to-membrane FRET; type: binding; conditions: 1 μM domain, 125 μM total accessible lipid; remark: listed apart in the source
Summary of the method: as §1

Row | Molecule | Ki (granuphilin C2A domain [1]) [µM] | fold less tight binding of IP3 than IP6 to C2A (granuphilin C2A domain [1]) | IC50 (granuphilin C2A domain [2]; PC/PG/dPE vesicles) [µM] | IC50 (granuphilin C2A domain [2]; PC/PI/dPE vesicles) [µM] | IC50 (granuphilin C2A domain [2]; PC/PS/dPE vesicles) [µM] | IC50 (granuphilin C2A domain [2]; PM(+)PIP2 vesicles, 100 μM EDTA) [µM] | IC50 (granuphilin C2A domain [2]; PM(+)PIP3 vesicles) [µM] | IC50 (granuphilin C2A domain [2]; PM(−)PIPx vesicles) [µM] | reversal of protein-to-membrane FRET (dansyl emission at 512 nm) (granuphilin C2B domain [3]) | IC50 (granuphilin C2B domain [4]) [µM] | Ki (granuphilin C2B domain [4]) [µM] | fold faster dissociation kinetics than by approach to equilibrium method (granuphilin C2A domain [5]) | reversal of protein-to-membrane FRET (dansyl emission at 512 nm) (granuphilin C2A domain [6]) | protein-to-membrane FRET (dPE emission) on protein addition [7] | protein-to-membrane FRET (dPE emission) on protein addition [8] | kobs for association [9] [s⁻¹] | protein-to-membrane FRET (dPE emission) on protein addition [10] | kobs for association [11] [s⁻¹] | protein-to-membrane FRET (dPE emission) on protein addition [12]
1 | O=P(O)(O)O[C@@H]1[C@H](O)[C@H](O)[C@@H](OP(=O)(O)O)[C@H](OP(=O)(O)O)[C@H]1O [IP3, D-myo-inositol-1,4,5-triphosphate tripotassium salt] | 80 ± 30 | ~ 40 fold |  |  |  |  |  |  |  |  |  |  |  |  |  |  |  |  | 
2 | O=P(O)(O)O[C@H]1[C@H](OP(=O)(O)O)[C@@H](OP(=O)(O)O)[C@H](OP(=O)(O)O)[C@@H](OP(=O)(O)O)[C@H]1OP(=O)(O)O [IP6, D-myo-inositol 1,2,3,4,5,6,-hexakisphosphate dodecasodium salt] | 1.8 ± 0.1 |  | 11 ± 1 | 5 ± 1 | 10 ± 1 | 1600 ± 200 | 1100 ± 100 | 37 ± 6 | completely reversed | 21 ± 3 | 1.9 ± 0.5 | ~ 100 fold | completely reversed |  |  |  |  |  | 
3 | C2A: human granuphilin C2A domain (Gly352 – Ser488) with C-terminal His6 tag, expressed in E. coli (protein, UniProt Q96C24 352-488, looked up, fragment, C2A domain C-terminal His6 tag) GNIFVTGRIAFSLKYEQQTQSLVVHVKECHQLAYADEAKKRSNPYVKTYLLPDKSRQGKRKTSIKRDTINPLYDETLRYEIPESLLAQRTLQFSVWHHGRFGRNTFLGEAEIQMDSWKLDKKLDHCLPLHGKISAES |  |  |  |  |  |  |  |  |  |  |  |  |  | increase in dPE emission | Binding was restored | 190 ± 30 | FRET was observed | 150 ± 20 | increase in dPE emission
